According to ChEMBL document CHEMBL1131089, “Physical parameters and biological stability of yttrium(III) diethylenetriaminepentaacetic acid derivative conjugates” (J Med Chem, 1998):

Columns and labels:
[1] = Fraction of 88Y (%) released from chelate after incubation in serum for 15 hours; format: ADME
How it was run: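 p-Nitrobenzyl DTPA derivatives converted to p-isothiocyanato form, conjugated to antibody B72.3, labeled with 88Y. Conjugates incubated in serum 15 h; released 88Y assessed by size-exclusion HPLC (TSK 3000SW, MES/Cl− buffer 0.02 M MES, 0.15 M NaCl, pH 6.5). 88Y-albumin eluted at 7.7 min, assigned against molecular weight standard. Injectate aliquots counted for HPLC recovery.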

[2] = Yttrium(III) stability constant of the compound.; format: physicochemical
How it was run: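 Spectrophotometric competition at 25 °C, μ = 0.1 M. Y(III) (3.950 × 10⁻⁶ M) with Arsenazo III (2.00 × 10⁻⁵ M) at pH 3.90, titrated with ligand aliquots. Absorbance drop at 652 nm after each equilibration gave conditional constants, converted to log K. Y–AAIII ML and ML₂ constants and extinction coefficients first obtained by titrating dye with YCl₃.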

Mus musculus = species on record: Mus musculus; experiment: Percent injected dose per gram at 168 hour for mice injected with 88Y-Ligand-B 72.3; format: functional, organism-based

Row | Compound | 88Y-serum [1] [%] | Log K [2] | ID/g femur (Mus musculus) [%]
1 | O=C(O)CN(CCN(CC(=O)O)C(Cc1ccc([N+](=O)[O-])cc1)CN(CC(=O)O)CC(=O)O)CC(=O)O (centres undefined) | 7 | 21.7 | 5.2
2 | O=C(O)CN(CCN(CC(=O)O)CC(Cc1ccc([N+](=O)[O-])cc1)N(CC(=O)O)CC(=O)O)CC(=O)O (centres undefined) |  | 21.5 | 4.3
3 | O=C(O)CN(CCN(CC(=O)O)CC(=O)O)CCN(CC(=O)O)CC(=O)O [PENTETIC ACID] |  | 22.4 | 
4 | O=C(O)CN(CCN(CC(=O)O)[C@@H]1CCCC[C@H]1N(CC(=O)O)CC(=O)O)CC(=O)O |  | 24.2 | 
5 | O=C(O)CN(CC(=O)O)[C@@H](Cc1ccc([N+](=O)[O-])cc1)CN(CC(=O)O)[C@@H]1CCCC[C@H]1N(CC(=O)O)CC(=O)O | 18.5 | 24.4 | 6.1
6 | CC(CN(CC(=O)O)CC(=O)O)N(CC(=O)O)CC(Cc1ccc([N+](=O)[O-])cc1)N(CC(=O)O)CC(=O)O (centres undefined) | 4.84 | 22.5 | 3
7 | O=C(O)CN(CC(=O)O)[C@H](Cc1ccc([N+](=O)[O-])cc1)CN(CC(=O)O)[C@@H]1CCCC[C@H]1N(CC(=O)O)CC(=O)O | 3.79 | 24.7 | 3.6
8 | CC(CN(CC(=O)O)CC(Cc1ccc([N+](=O)[O-])cc1)N(CC(=O)O)CC(=O)O)N(CC(=O)O)CC(=O)O (centres undefined) | 6.27 | 22.5 | 2.5
